In ChEMBL document CHEMBL4411287, “Discovery and optimization of a series of 3-substituted indazole derivatives as multi-target kinase inhibitors for the treatment of lung squamous cell carcinoma” (Eur J Med Chem, 2019):
Active and inactive are the calls of the source. The calls are words filed in the database; no cut-off is given here.

How the values were obtained:
[1] = Antiproliferative activity against human UM-UC-14 cells harboring FGFR3 mutation after 72 hrs by CCK8 assay; format: functional, cell-based; settings: UMUC14, 72 h
Outline: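 Cells seeded at low density in growth medium and compounds added the next day. Incubated 72 h, then proliferation read by sulforhodamine B, MTT or CCK-8. IC50 obtained by four-parameter concentration-response curve fitting.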

[2] = target: Mitogen-activated protein kinase 3 (Homo sapiens) (UniProt P27361); experiment: Inhibition of ERK1 (unknown origin) at 10 nM relative to control
[3] = target: Platelet-derived growth factor receptor alpha (Homo sapiens) (UniProt P16234); experiment: Inhibition of PDGFR-alpha (unknown origin) at 100 nM relative to control
Outline: (§1)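 Purified recombinant kinase domains run in ELISA on precoated poly(Glu,Tyr) 4:1 (20 µg/mL) with 10 µM ATP in 50 mM HEPES pH 7.4, 50 mM MgCl2, 0.5 mM MnCl2, 0.2 mM Na3VO4, 1 mM DTT; 1% DMSO control; 60 min at 37 °C. Phosphotyrosine read by PY99 antibody, HRP anti-mouse IgG, OPD/H2O2 at 490 nm; inhibition = [1−A490/A490control]×100%; two separate experiments.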

NCI-H1581 = experiment: Antitumor activity against human NCI-H1581 cells xenografted in nude mouse assessed as tumor growth inhibition at 20 mg/kg, po qd for 7 to 10 days relative to control; format: functional; settings: read-out: TGI
Outline: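 Female nude mice, 4-6 weeks old. NCI-H1581 cells (5×10^6 in 200 µL) injected s.c., grown to 700-800 mm³, then 1-mm³ fragments implanted s.c. by trocar. At 100-150 mm³ animals were randomized (vehicle n=12, treated n=6) and dosed orally once daily for 7 days. Tumours measured twice weekly, volume = length×width²/2. TGI calculated from change in tumour volume versus vehicle on the final day, with Student's t-test.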

[4] = test system: T1, Discoidin domain-containing receptor 2 (Homo sapiens), Q16832 [I638F]; experiment: Inhibition of DDR2 I638F mutant in human NCI-H2286 cells assessed as decrease in ERK phosphorylation at […] after 2 hrs by Western blot analysis; format: cell-based
T1 sequence (whole entry): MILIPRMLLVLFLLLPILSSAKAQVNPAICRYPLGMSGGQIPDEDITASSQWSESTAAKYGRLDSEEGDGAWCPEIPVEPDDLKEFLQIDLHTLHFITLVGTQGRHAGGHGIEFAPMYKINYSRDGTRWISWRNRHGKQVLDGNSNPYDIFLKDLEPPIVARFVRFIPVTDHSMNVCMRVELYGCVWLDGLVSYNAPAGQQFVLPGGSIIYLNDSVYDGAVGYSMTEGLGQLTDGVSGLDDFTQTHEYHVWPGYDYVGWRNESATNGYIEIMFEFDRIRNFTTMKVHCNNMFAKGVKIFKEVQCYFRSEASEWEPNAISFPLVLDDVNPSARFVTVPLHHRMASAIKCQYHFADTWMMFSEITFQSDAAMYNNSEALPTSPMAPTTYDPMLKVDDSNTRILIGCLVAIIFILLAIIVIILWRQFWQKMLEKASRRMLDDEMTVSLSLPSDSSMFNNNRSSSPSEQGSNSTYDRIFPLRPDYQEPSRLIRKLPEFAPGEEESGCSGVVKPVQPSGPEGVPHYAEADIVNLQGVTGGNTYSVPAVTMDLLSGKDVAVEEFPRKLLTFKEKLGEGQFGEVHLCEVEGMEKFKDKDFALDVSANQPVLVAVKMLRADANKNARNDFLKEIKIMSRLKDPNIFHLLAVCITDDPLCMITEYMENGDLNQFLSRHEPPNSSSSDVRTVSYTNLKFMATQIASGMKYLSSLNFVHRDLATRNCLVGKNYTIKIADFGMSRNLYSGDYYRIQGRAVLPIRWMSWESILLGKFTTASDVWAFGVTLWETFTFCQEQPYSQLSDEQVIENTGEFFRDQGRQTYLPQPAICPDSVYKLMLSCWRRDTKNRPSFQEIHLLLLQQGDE
Outline: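 NCI-H2286 cells exposed to compound for 2 h at 37 °C and lysed in SDS sample buffer. Lysates run on 10% SDS-PAGE and blotted to nitrocellulose. Membranes probed for phospho- and total DDR2, ERK and Akt, with GAPDH as loading control, and detected by HRP secondary antibody and enhanced chemiluminescence.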

[5] = target: Vascular endothelial growth factor receptor 1 (Homo sapiens) (UniProt P17948); experiment: Inhibition of VEGFR1 (unknown origin) at 100 nM relative to control
Outline: (§2)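 ELISA with purified recombinant kinase on plates precoated with poly(Glu,Tyr) 4:1 at 20 µg/mL. ATP 10 µM in HEPES pH 7.4 buffer with MgCl2, MnCl2, Na3VO4 and DTT. Run 60 min at 37 °C. Detected with anti-phosphotyrosine PY99, HRP secondary antibody and o-phenylenediamine, read at 490 nm. Inhibition % = [1 − A490/A490 control]×100. 1% DMSO as negative control.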

[6] = target: Receptor-type tyrosine-protein kinase FLT3 (Homo sapiens) (UniProt P36888); experiment: Inhibition of FLT-3 (unknown origin) at 10 nM relative to control; outline: as §1
[7] = target: Angiopoietin-1 receptor (Homo sapiens) (UniProt Q02763); experiment: Inhibition of Tie-2 (unknown origin) at 1000 nM relative to control; outline: as §2
[8] = target: Ephrin type-A receptor 2 (Homo sapiens) (UniProt P29317); experiment: Inhibition of EPH-A2 (unknown origin) at 10 nM relative to control; outline: as §1
[9] = target: Proto-oncogene tyrosine-protein kinase Src (Homo sapiens) (UniProt P12931); experiment: Inhibition of c-Src (unknown origin) at 100 nM relative to control; outline: as §2
[10] = target: Proto-oncogene tyrosine-protein kinase Src (Homo sapiens) (UniProt P12931); experiment: Inhibition of c-Src (unknown origin) at 10 nM relative to control; outline: as §2
[11] = target: Focal adhesion kinase 1 (Homo sapiens) (UniProt Q05397); experiment: Inhibition of FAK (unknown origin) at 1000 nM relative to control; outline: as §1
[12] = target: ALK tyrosine kinase receptor (Homo sapiens) (UniProt Q9UM73); experiment: Inhibition of ALK (unknown origin) at 1000 nM relative to control
[13] = target: Mitogen-activated protein kinase 3 (Homo sapiens) (UniProt P27361); experiment: Inhibition of ERK1 (unknown origin) at 100 nM relative to control
[14] = target: Tyrosine-protein kinase ABL1 (Homo sapiens) (UniProt P00519); experiment: Inhibition of ABL (unknown origin) at 100 nM relative to control
[15] = target: Epidermal growth factor receptor (Homo sapiens) (UniProt P00533); experiment: Inhibition of EGFR (unknown origin) at 100 nM relative to control
[16] = target: Receptor tyrosine-protein kinase erbB-2 (Homo sapiens) (UniProt P04626); experiment: Inhibition of ErbB2 (unknown origin) at 1000 nM relative to control; outline: as §1
[17] = target: Cyclin-dependent kinase 6 (Homo sapiens) (UniProt Q00534); experiment: Inhibition of CDK6 (unknown origin) at 100 nM relative to control
[18] = target: ALK tyrosine kinase receptor (Homo sapiens) (UniProt Q9UM73); experiment: Inhibition of ALK (unknown origin) at 10 nM relative to control

ALK tyrosine kinase receptor (Homo sapiens), sequence (Q9UM73 19-1620 limits assumed): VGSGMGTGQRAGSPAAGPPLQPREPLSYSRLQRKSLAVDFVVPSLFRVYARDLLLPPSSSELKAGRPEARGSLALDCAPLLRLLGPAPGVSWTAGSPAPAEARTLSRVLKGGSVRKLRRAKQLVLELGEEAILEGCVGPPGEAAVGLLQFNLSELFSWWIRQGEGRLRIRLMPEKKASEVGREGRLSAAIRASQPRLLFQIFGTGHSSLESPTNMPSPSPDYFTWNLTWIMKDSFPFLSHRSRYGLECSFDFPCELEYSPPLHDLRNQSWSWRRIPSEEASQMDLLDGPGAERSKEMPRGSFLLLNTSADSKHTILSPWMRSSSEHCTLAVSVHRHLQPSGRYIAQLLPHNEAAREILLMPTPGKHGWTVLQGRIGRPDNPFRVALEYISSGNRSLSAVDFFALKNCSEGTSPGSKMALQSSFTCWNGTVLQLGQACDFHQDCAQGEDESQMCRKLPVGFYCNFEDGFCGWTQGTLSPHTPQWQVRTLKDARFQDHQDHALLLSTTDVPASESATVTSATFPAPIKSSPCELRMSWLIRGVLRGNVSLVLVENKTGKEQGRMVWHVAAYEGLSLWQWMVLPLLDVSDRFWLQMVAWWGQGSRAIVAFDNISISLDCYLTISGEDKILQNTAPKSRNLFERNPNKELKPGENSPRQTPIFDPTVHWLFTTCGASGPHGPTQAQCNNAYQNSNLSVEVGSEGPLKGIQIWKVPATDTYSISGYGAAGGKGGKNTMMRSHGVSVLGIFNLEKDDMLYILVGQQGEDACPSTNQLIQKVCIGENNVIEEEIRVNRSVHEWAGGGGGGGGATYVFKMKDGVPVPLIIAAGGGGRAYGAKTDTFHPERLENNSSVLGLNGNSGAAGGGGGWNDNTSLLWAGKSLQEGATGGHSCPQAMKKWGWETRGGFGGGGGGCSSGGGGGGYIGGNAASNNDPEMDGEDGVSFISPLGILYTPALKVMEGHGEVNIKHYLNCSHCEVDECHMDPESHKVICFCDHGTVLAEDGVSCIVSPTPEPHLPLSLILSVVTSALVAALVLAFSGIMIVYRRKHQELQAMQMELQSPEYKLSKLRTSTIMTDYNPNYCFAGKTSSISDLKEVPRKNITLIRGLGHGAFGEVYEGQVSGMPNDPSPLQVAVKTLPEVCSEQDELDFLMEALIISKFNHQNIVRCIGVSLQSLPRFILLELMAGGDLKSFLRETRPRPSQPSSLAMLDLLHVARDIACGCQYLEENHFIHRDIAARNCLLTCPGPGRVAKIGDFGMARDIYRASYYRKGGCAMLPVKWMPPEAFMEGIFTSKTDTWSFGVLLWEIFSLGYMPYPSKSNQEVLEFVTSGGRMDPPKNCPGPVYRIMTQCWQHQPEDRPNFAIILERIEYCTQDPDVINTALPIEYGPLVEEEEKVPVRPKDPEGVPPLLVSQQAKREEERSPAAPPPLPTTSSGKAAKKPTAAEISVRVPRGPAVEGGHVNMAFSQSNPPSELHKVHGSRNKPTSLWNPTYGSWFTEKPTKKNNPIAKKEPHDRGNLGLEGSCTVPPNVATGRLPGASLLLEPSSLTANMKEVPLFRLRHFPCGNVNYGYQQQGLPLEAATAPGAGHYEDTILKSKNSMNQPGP
Mitogen-activated protein kinase 3 (Homo sapiens), sequence (P27361 whole entry): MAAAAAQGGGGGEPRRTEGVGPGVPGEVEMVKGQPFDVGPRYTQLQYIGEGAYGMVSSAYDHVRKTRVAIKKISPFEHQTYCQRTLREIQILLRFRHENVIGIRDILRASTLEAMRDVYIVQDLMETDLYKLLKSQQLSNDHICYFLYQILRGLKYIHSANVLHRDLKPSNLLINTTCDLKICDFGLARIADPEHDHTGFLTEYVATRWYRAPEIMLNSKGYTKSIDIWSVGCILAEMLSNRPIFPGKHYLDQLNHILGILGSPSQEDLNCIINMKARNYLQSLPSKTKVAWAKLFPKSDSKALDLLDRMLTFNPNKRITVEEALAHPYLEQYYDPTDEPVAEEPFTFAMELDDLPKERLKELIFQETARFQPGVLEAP
Proto-oncogene tyrosine-protein kinase Src (Homo sapiens), sequence (P12931 2-536 limits assumed): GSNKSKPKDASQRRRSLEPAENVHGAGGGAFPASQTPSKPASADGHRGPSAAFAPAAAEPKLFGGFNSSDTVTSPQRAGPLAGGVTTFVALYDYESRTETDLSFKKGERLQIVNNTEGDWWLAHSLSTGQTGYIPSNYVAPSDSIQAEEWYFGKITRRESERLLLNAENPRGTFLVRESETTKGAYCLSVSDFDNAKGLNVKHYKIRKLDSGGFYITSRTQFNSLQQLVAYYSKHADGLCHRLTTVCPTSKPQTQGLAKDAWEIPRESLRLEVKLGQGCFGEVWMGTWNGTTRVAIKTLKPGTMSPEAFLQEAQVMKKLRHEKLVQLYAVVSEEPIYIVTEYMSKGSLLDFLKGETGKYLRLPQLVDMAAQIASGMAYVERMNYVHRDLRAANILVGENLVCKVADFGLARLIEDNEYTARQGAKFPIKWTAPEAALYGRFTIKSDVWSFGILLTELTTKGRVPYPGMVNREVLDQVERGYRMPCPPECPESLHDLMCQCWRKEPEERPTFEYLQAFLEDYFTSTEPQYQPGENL
Cyclin-dependent kinase 6 (Homo sapiens), sequence (Q00534 whole entry): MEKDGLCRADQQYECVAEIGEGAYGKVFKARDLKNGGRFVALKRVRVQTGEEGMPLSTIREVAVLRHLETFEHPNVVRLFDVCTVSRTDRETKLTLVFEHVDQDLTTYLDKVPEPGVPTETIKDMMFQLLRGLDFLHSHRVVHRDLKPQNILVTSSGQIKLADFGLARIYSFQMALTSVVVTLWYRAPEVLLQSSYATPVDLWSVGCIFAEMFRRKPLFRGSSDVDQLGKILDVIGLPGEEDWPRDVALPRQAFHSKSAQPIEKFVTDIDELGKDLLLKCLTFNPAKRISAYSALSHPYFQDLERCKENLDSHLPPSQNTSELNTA
Focal adhesion kinase 1 (Homo sapiens), sequence (Q05397 2-1052 limits assumed): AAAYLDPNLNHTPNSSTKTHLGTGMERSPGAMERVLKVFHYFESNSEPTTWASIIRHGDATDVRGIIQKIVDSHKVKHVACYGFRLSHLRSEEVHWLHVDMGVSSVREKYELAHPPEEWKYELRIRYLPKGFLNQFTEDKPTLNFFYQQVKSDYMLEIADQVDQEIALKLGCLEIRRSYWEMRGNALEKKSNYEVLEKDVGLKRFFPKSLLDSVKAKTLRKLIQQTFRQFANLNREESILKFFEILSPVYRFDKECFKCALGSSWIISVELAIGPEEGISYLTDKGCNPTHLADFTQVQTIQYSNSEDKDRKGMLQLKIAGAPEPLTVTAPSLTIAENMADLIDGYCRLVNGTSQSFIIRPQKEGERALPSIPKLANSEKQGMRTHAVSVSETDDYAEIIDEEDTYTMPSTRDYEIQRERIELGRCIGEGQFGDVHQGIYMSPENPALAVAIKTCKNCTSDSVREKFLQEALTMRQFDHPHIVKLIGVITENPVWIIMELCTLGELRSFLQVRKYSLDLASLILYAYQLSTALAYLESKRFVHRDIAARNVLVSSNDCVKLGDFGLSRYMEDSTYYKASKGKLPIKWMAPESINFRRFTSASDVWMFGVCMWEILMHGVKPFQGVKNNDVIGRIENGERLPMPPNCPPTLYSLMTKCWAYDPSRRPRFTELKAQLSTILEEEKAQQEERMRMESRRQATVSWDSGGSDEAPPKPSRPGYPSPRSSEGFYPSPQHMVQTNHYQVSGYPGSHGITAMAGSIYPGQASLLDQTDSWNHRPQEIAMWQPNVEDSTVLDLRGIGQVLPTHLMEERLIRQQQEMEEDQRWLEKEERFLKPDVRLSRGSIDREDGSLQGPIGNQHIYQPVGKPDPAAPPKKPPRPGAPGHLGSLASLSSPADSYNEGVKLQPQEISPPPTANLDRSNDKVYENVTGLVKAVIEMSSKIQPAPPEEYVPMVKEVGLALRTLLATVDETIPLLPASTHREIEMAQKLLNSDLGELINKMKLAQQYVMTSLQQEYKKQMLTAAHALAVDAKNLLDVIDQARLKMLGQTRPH
Tyrosine-protein kinase ABL1 (Homo sapiens), sequence (P00519 whole entry): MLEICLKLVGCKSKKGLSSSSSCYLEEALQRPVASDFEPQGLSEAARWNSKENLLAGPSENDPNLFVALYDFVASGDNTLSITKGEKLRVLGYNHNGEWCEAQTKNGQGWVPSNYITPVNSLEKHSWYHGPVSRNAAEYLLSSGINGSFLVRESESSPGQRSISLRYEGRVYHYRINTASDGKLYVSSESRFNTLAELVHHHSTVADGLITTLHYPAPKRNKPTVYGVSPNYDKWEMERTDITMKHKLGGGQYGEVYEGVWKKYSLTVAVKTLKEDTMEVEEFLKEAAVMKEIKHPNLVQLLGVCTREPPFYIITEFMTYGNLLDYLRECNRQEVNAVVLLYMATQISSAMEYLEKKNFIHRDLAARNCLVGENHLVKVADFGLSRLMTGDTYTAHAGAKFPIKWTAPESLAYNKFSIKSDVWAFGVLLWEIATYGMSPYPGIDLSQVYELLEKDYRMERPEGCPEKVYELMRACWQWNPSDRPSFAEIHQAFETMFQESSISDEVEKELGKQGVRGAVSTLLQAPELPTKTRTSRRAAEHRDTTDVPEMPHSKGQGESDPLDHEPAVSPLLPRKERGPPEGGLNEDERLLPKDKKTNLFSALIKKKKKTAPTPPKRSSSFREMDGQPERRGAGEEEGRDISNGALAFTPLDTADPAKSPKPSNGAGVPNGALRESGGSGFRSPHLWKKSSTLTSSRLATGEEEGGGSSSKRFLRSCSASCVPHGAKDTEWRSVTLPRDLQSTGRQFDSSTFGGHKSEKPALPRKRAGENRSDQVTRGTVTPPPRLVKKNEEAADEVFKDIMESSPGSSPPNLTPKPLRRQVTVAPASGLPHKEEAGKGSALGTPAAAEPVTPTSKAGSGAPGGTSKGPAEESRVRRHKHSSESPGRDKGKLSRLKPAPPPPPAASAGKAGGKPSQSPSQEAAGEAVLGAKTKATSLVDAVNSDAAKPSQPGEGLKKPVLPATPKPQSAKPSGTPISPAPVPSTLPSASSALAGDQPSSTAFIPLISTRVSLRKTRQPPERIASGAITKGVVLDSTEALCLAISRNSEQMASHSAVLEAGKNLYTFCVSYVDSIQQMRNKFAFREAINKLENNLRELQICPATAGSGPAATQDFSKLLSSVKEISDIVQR

inhibition [2]: -2.8%
inhibition [3]: 75.7%
inhibition [4]: Active
inhibition [5]: 46.8%
inhibition [6]: 59.3%
inhibition [7]: 83.6%
inhibition [8]: 86.6%
inhibition [9]: 87.6%
inhibition [10]: 64.5%
inhibition [11]: 81.7%
inhibition [12]: 93.5%
inhibition [13]: 0.6%
inhibition [14]: 100%
inhibition [15]: 33.9%
inhibition [16]: 0%
inhibition [17]: 2.6%
inhibition [18]: 60%
SMILES: Cc1ccc(C(=O)Nc2cccc(C(F)(F)F)c2)cc1-c1ccc2c(-c3cnn(C4CC4)c3)n[nH]c2c1
IC50 [1]: 307 nM
inhibition in vivo at 20 mg/kg (NCI-H1581): 98.1%
